Assay results: ChEMBL document CHEMBL3997808 (J Med Chem, 2017)
Values after ≈ are worked out from the molar mass of the structure shown.

What was measured:
[1] = biological target: T1, Receptor-interacting serine/threonine-protein kinase 1 (Homo sapiens, UniProt Q13546); assay: Displacement of (14-(2-{[3-({2-{[4-(cyanomethyl)phenyl]amino}-6-[(5-cyclopropyl-1H-pyrazol-3-yl)-amino]-4-pyrimidinyl}amino)propyl]amino}-2-oxoethyl)-16,16,18,18-tetramethyl-6,7,7a,8a,9,10,16,18-octahydrobenzo[2'',3'']indolizino-[8'',7'':5',6']pyrano[3',2':3,4]pyrido[1,2-a]indol-5-ium-2-sulfonate from human RIP1 (1 to 375 residues) expressed in baculovirus infected insect cells measured for 50 min
T1 sequence (Q13546 whole entry): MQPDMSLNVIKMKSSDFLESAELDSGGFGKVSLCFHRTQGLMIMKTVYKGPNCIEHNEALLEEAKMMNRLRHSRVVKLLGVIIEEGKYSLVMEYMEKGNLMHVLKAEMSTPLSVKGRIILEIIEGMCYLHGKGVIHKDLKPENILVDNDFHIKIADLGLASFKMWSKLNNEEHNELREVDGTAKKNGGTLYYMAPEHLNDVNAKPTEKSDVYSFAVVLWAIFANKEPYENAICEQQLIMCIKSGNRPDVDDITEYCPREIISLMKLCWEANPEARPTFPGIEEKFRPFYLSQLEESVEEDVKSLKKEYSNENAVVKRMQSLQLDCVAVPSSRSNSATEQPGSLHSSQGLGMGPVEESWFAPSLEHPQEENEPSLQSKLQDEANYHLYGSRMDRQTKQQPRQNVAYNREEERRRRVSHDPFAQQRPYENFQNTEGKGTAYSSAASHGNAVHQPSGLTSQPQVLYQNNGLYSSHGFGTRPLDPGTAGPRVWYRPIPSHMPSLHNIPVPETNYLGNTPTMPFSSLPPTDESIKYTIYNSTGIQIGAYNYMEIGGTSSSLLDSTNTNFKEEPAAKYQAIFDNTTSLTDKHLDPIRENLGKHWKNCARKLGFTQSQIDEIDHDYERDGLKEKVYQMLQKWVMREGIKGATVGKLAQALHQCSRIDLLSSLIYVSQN

[2] = Lipophilicity, log D of the compound at pH 7.4 by RP-HPLC method; type: physicochemical; details: buffer
Method in brief: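 Chromatographic hydrophobicity index (CHI) log D at pH 7.4, calculated from the retention time in a fast-gradient reverse-phase HPLC run.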

[3] = (§1) AUC (0 to infinity) in rat at 2 mg/kg, po; type: ADME, organism-based; design: dose 2 mg/kg, route oral, time infinity; details: in vivo
[4] = Solubility of the compound in FaSSIF; type: physicochemical
[5] = Clearance in rat at 2 mg/kg, po; type: ADME, organism-based; details: in vivo
[6] = system: Rattus norvegicus; assay: Volume of distribution in rat at 2 mg/kg, po; type: ADME, organism-based; details: in vivo
[7] = biological target: T1, Receptor-interacting serine/threonine-protein kinase 1; assay: Inhibition of human RIP1 (1 to 375 residues) expressed in baculovirus infected insect cells preincubated for 1 hr followed by ATP addition measured after 5 hrs by ADP-Glo luminescence assay
[8] = Drug level in rat hepatocytes treated with GSK2982772 at 10 uM measured up to 4 hrs; type: ADME, cell-based, Hepatocyte
Method in brief: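 Compound at 10 μM was incubated with hepatocyte suspensions at 1 million cells/mL. Incubation ran at 37°C under 5% CO2:95% O2 for up to 4 h.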

[9] = system: Rattus norvegicus; assay: as §1; type: ADME, organism-based; design: dose 2 mg/kg, route oral, time infinity; details: in vivo, BLD = below limit of detection

SMILES | IC50 [1] [nM] | chromatographic logD [2] | AUC(0-inf) [3] [ng·h/mL] | IC50 [7] [nM] | also measured
CN1C(=O)[C@@H](NC(=O)c2cc(CC3CCCCC3)on2)COc2ccccc21 | 251 | – | – | – | –
CN1C(=O)[C@@H](NC(=O)c2cc(Cc3ccccc3)on2)CCc2ccccc21 | – | 6 | 7 | – | –
CN1C(=O)[C@@H](NC(=O)c2cc(Cc3ccccc3)on2)COc2ccccc21 | – | 5.9 | 380 | – | solubility [4]: 30 µg/mL (≈ 79.5 µM); CL/F [5]: 69 mL/min/kg; Vd [6]: 8.5 L/kg
CN1C(=O)[C@@H](NC(=O)c2cn(Cc3ccccc3)nn2)COc2ccccc21 | – | 4.6 | 1300 | 1 | –
CCN1C(=O)[C@@H](NC(=O)c2cc(Cc3ccccc3)on2)COc2ccccc21 | 3160 | – | – | – | –
CN1C(=O)[C@@H](NC(=O)c2cc(Cc3ccccc3)on2)CNc2ccccc21 | – | 5 | 800 | – | solubility [4]: 97 µg/mL (≈ 258 µM)
CC(C)Cc1cc(C(=O)N[C@H]2COc3ccccc3N(C)C2=O)no1 | 1600 | – | – | – | –
O=C(N[C@H]1CO[C@@H]2CCCC[C@H]2NC1=O)c1cc(Cc2ccccc2)on1 | > 10000 | – | – | – | –
CN(C(=O)c1cc(Cc2ccccc2)on1)[C@H]1COc2ccccc2NC1=O | > 10000 | – | – | – | –
O=C(O)c1n[nH]c(Cc2ccccc2)n1 | – | – | – | – | Drug metabolism [8]: Metabolite_Detected
O=C(N[C@@H]1CNc2ccccc2OC1)c1cc(Cc2ccccc2)on1 | > 10000 | – | – | – | –
O=C(N[C@H]1COc2ccccc2N(C2CC2)C1=O)c1cc(Cc2ccccc2)on1 | > 10000 | – | – | – | –
CN1C(=O)[C@@H](NC(=O)c2noc(Cc3ccccc3)n2)COc2ccccc21 | – | 5.4 | 33 | 0.5 | –
Cc1cc(C(=O)N[C@H]2COc3ccccc3N(C)C2=O)no1 | 12600 | – | – | – | –
O=C(N[C@H]1COc2ccccc2NC1=O)c1n[nH]c(Cc2ccccc2)n1 | – | – | – | – | Drug metabolism [8]: Metabolite_Detected
CN1C(=O)[C@@H](NC(=O)c2ncc(Cc3ccccc3)o2)COc2ccccc21 | – | 5.6 | 55 | 0.05 | –
CN1C(=O)[C@@H](NC(=O)c2nnc(Cc3ccccc3)o2)COc2ccccc21 | – | 4.9 | 130 | 0.79 | –
C[C@]1(NC(=O)c2cc(Cc3ccccc3)on2)COc2ccccc2NC1=O | > 10000 | – | – | – | –
CN1C(=O)[C@@H](NC(=O)c2cc(CN3CCCCC3)on2)COc2ccccc21 | > 10000 | – | – | – | –
CN1C(=O)[C@@H](NC(=O)c2cc(Cc3ccccc3)ccn2)COc2ccccc21 | – | 6.4 | – | 2 | –
CN1C(=O)[C@@H](NC(=O)c2cccc(Cc3ccccc3)c2)COc2ccccc21 | 251 | 6.3 | – | – | –
CC(=O)Nc1ccc2c(c1)N(C)C(=O)[C@@H](NC(=O)c1cc(Cc3ccccc3)on1)CO2 | – | – | 450 | 0.32 | –

SMILES | IC50 [1] [nM] | chromatographic logD [2] | AUC(0-inf) [3] [ng·h/mL] | IC50 [7] [nM] | also measured
CN1C[C@H](NC(=O)c2cc(Cc3ccccc3)on2)C(=O)N(C)c2ccccc21 | – | 6 | 82 | 5 | –
CN1C(=O)[C@@H](N)COc2ccccc21 | – | – | – | – | Drug metabolism [8]: Metabolite_Detected
CN1C(=O)[C@@H](NC(=O)c2cn(Cc3ccccc3)cn2)COc2ccccc21 | – | 4.2 | 660 | 0.4 | –
CN1C(=O)[C@@H](NC(=O)c2cc(Cc3ccccc3)n(C)n2)COc2ccccc21 | – | 5.4 | 170 | 0.4 | –
O=C(NC1Cc2ccccc2NC1=O)c1cc(Cc2ccccc2)on1 (configuration not stated) | > 10000 | – | – | – | –
CN1C(=O)[C@@H](NC(=O)c2ncc(Cc3ccccc3)s2)COc2ccccc21 | – | 6.5 | – | – | –
CN1C(=O)[C@@H](NC(=O)c2cc(Cc3ccccc3)on2)CSc2ccccc21 | – | 6.2 | – | – | AUC [9]: Bld
CN1C(=O)[C@@H](NC(=O)c2cc(Cc3ccccc3)on2)COc2ccc(-c3cc[nH]n3)cc21 | – | – | 600 | 1 | –
CN1C(=O)[C@@H](NC(=O)c2coc(Cc3ccccc3)n2)COc2ccccc21 | 794 | 5.4 | – | – | –
CN1C(=O)[C@@H](NC(=O)c2c[nH]c(Cc3ccccc3)n2)COc2ccccc21 | 1260 | 3.8 | – | – | –
O=C(N[C@H]1COCCNC1=O)c1cc(Cc2ccccc2)on1 | > 10000 | – | – | – | –
CCCCCc1cc(C(=O)N[C@H]2COc3ccccc3N(C)C2=O)no1 | 100 | – | – | – | –
COC(=O)Nc1ccc2c(c1)N(C)C(=O)[C@@H](NC(=O)c1cc(Cc3ccccc3)on1)CO2 | – | – | 1100 | 0.32 | –
O=C(N[C@H]1COc2ccccc2NC1=O)c1cc(Cc2ccccc2)on1 | – | – | 2200 | – | –
CN1C(=O)[C@@H](NC(=O)c2cnn(Cc3ccccc3)c2)COc2ccccc21 | 63 | 4 | 2900 | – | –
CN1C(=O)[C@@H](NC(=O)c2n[nH]c(C(O)c3ccccc3)n2)COc2ccccc21 (some centres not stated) | – | – | – | – | Drug metabolism [8]: Metabolite_Detected
O=C(N[C@H]1CCOc2ccccc2NC1=O)c1cc(Cc2ccccc2)on1 | 200 | – | 380 | – | –
CN1C(=O)[C@@H](NC(=O)c2cc(Cc3ccccc3)on2)COc2ccc(NS(C)(=O)=O)cc21 | – | – | – | 0.63 | –
CN1C(=O)[C@@H](NC(=O)c2nnn(Cc3ccccc3)n2)COc2ccccc21 | – | 5 | 240 | 0.079 | –
CN1C(=O)[C@@H](NC(=O)c2ncn(Cc3ccccc3)n2)COc2ccccc21 | – | 4.2 | 280 | 0.63 | –
CN1C(=O)[C@@H](NC(=O)c2cc(Cc3ccccc3)on2)COc2ccc(-c3n[nH]c(=O)o3)cc21 | – | 4.4 | 2100 | 0.5 | solubility [4]: 8 µg/mL (≈ 17.3 µM)
